Results taken from ChEMBL document CHEMBL3085624, “Design, synthesis, and biological evaluation of novel investigational nonapeptide KISS1R agonists with testosterone-suppressive activity” (J Med Chem, 2013).
The source made the active and inactive calls. No cut-off for these calls is given here. Non-standard residues stand in square brackets, D forms with d. Residues, ends and D or L forms follow the SMILES beside them. Arg(Me) = CNC(=N)NCCC[C@H](N)C(=O)O; d4Pal = N[C@H](Cc1ccncc1)C(=O)O; azaGly = NNC(=O)O

Key:
[1] = target: KiSS-1 receptor (Rattus norvegicus, UniProt Q924U1); experiment: Binding affinity to rat KISS1R
Chain of KiSS-1 receptor (Rattus norvegicus, UniProt Q924U1) (Q924U1 whole entry): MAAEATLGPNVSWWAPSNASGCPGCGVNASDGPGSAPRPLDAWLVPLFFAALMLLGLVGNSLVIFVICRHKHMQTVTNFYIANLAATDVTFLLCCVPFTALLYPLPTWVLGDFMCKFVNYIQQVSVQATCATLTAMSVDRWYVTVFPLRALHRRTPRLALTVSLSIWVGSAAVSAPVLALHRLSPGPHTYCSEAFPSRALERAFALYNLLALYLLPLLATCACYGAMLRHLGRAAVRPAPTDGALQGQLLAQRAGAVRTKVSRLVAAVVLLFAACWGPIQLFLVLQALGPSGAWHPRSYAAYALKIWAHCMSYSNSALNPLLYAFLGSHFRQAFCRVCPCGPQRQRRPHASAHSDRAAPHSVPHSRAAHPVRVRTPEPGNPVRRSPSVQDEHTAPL

[2] = target: T1, KiSS-1 receptor (Homo sapiens, UniProt Q969F8); experiment: Binding affinity to human KISS1R expressed in CHO cell membranes
T1 sequence (Q969F8 whole entry): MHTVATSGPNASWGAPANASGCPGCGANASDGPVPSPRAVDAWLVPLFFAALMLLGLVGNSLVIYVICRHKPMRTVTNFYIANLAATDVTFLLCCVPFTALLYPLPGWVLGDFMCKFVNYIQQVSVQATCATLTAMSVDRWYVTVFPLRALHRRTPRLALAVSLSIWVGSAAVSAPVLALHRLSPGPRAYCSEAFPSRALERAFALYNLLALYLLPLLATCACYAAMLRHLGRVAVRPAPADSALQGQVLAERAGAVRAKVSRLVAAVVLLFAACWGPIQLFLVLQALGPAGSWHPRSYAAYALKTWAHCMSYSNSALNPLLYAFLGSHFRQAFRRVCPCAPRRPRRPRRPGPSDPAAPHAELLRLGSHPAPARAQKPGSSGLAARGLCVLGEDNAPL

[3] = Metabolic stability in mouse serum assessed as compound remaining at 0.1 mM after 1 hr by HPLC analysis; format: ADME; settings: read-out: Stability
In short: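 Pooled mouse serum (45 µL) spiked with 5 µL of 1 mM aqueous peptide, giving 0.1 mM initial, and incubated at 37 °C. Aliquots taken at time 0 and after 1 h, quenched by boiling 3 min. Peptide quantified by HPLC peak area. Percent remaining relative to time 0; three independent experiments.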

[4] = tested on: Rattus norvegicus; experiment: Suppression of testosterone in plasma of rat at 1 nmol/h, sc measured after 13 days by radioimmunoassay; format: functional, organism-based
In short: (§1)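 Male rats given peptide continuously at 1 nmol/h. Plasma testosterone measured after 6 and 13 days; detection limit 0.04 ng/mL.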

[5] = tested on: Rattus norvegicus; experiment: Suppression of testosterone in plasma of Sprague-Dawley rat at 2 nmol/h, sc measured after 6 days by radioimmunoassay; format: functional
In short: (§2)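 9-week-old male CD(SD)IGS or Copenhagen rats (5/group) given peptide in distilled water by subcutaneous dorsal ALZET osmotic pump (2 mM, 0.001 mL/h) for 6 days; water-pump controls. Plasma (aprotinin/EDTA) testosterone measured by RIA on 0.05 mL. Values below detection limit (0.04 ng/mL) set to 0.04; results expressed as percent of control.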

[6] = target: T1, KiSS-1 receptor; experiment: Agonist activity at recombinant human KISS1R expressed in CHO cells assessed as intracellular calcium mobilization incubated for 30 mins at 37 degC and 30 mins at room temperature by Fluo-4 NW staining-based FLIPR assay relative to Metastin (45 to 54); format: functional, cell-based
In short: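 CHO cells stably expressing human KISS1R seeded at 15,000 cells/well, cultured 24 h, then loaded with Fluo-4 Direct in HBSS with 4 mM probenecid and 0.1% BSA (30 min 37 °C, 30 min room temperature). Compounds from 10 µM DMSO stocks diluted in sample buffer and added. Fluorescence read for 2 min at 2 s intervals. Peak counts give agonist activity. EC50 expressed as ratio to metastin(45-54).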

[7] = tested on: Rattus norvegicus; experiment: Suppression of testosterone in plasma of Copenhagen rat at 2 nmol/h, sc measured after 6 days by radioimmunoassay; format: functional, organism-based; in short: as §2
[8] = tested on: Rattus norvegicus; experiment: Suppression of testosterone in plasma of rat at 1 nmol/h, sc measured after 6 days by radioimmunoassay; format: functional, organism-based; in short: as §1
[9] = Bioavailability in Sprague-Dawley rat at 1 mg/kg, sc; format: ADME, organism-based; settings: in vivo
[10] = tested on: Rattus norvegicus; experiment: Induction of ovulation in immature Wistar rats assessed as increase in number of oocytes at 30 to 100 nmol/kg administered dorsally by stereomicroscopy; format: functional, organism-based
In short: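 23-day-old female Wistar rats primed subcutaneously with eCG 10 IU/animal. Two days later, saline-dissolved agents injected dorsally at 30 or 100 nmol/kg (5 rats/group; saline control 6; hCG 10 IU positive control). Animals killed 24–25 h later. Oöcytes retrieved from oviducal ampulla under stereomicroscopy, or by flushing oviduct and uterus with saline, and counted.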

[11] = Plasma concentration in Copenhagen rat at 2 nmol/h, sc measured after 6 days by radioimmunoassay; format: ADME, organism-based

Compound	Ki [1]	Ki [2]	remaining at 1 h, 100 µM [3]	Activity [4]	Activity [5]	fold change (FC) [6]	Activity [7]	Activity [8]	bioavailability [9]	Activity [10]	concentration at 144 h [11]
CNC(N)=NCCC[C@H](NC(=O)[C@H](CC(C)C)NC(=O)NNC(=O)[C@H](Cc1ccccc1)NC(=O)[C@H](CO)NC(=O)[C@H](CC(N)=O)NC(=O)[C@@H](NC(=O)[C@@H](CC(N)=O)NC(=O)[C@H](N)Cc1ccc(O)cc1)[C@@H](C)O)C(=O)N[C@@H](Cc1ccccc1)C(N)=O	0.25 nM	0.29 nM	65.8%	–	–	–	–	–	–	–	–
CCNC(=O)[C@@H]1CCCN1C(=O)[C@H](CCCNC(=N)N)NC(=O)[C@H](CC(C)C)NC(=O)[C@@H](CC(C)C)NC(=O)[C@H](Cc1ccc(O)cc1)NC(=O)[C@H](CO)NC(=O)[C@H](Cc1c[nH]c2ccccc12)NC(=O)[C@H](Cc1c[nH]cn1)NC(=O)[C@@H]1CCC(=O)N1	–	–	–	Active	–	–	–	–	–	–	–
CNC(=N)NCCC[C@H](NC(=O)[C@H](CC(C)C)NC(=O)CNC(=O)[C@H](Cc1ccccc1)NC(=O)[C@H](CO)NC(=O)[C@H](CC(N)=O)NC(=O)[C@H](Cc1c[nH]c2ccccc12)NC(=O)[C@H](CC(N)=O)NC(=O)[C@H](N)Cc1ccc(O)cc1)C(=O)N[C@@H](Cc1ccccc1)C(N)=O	–	–	–	–	Active	0.93	–	–	–	–	–
CNC(=N)NCCC[C@H](NC(=O)[C@H](CC(C)C)NC(=O)NNC(=O)[C@H](Cc1ccccc1)NC(=O)[C@H](CO)NC(=O)[C@H](CC(N)=O)NC(=O)[C@H](Cc1c[nH]c2ccccc12)NC(=O)[C@H](N)Cc1ccc(O)cc1)C(=O)N[C@@H](Cc1ccccc1)C(N)=O (H-[dY]WNSF[azaGly]L[Arg(Me)]F-NH2)	0.059 nM	0.044 nM	43.4%	–	–	2.4	–	–	–	–	–
CNC(N)=NCCC[C@H](NC(=O)[C@H](CC(C)C)NC(=O)NNC(=O)[C@H](Cc1ccccc1)NC(=O)[C@H](CO)NC(=O)[C@H](CC(N)=O)NC(=O)[C@H](Cc1ccccc1)NC(=O)[C@@H](CC(N)=O)NC(=O)[C@H](N)Cc1ccc(O)cc1)C(=O)N[C@@H](Cc1ccccc1)C(N)=O (H-[dY][dN]FNSF[azaGly]L[Arg(Me)]F-NH2)	0.12 nM	0.12 nM	24.7%	–	–	–	–	–	–	–	–
CNC(=N)NCCC[C@H](NC(=O)[C@H](CC(C)C)NC(=O)NNC(=O)[C@H](Cc1ccccc1)NC(=O)[C@H](CO)NC(=O)[C@H](CC(N)=O)NC(=O)[C@@H](Cc1ccncc1)NC(=O)[C@H](N)Cc1ccc(O)cc1)C(=O)N[C@@H](Cc1ccccc1)C(N)=O [KISS1-305] (H-[dY][d4Pal]NSF[azaGly]L[Arg(Me)]F-NH2)	0.1 nM	0.089 nM	54.9%	Active	0.04 ng/mL	4.8	Active	Active	40.4%	Active	0.95 nM
